ChEMBL document CHEMBL4813946, “Discovery of novel 4-azaaryl-N-phenylpyrimidin-2-amine derivatives as potent and selective FLT3 inhibitors for acute myeloid leukaemia with FLT3 mutations” (Eur J Med Chem, 2021)
Calls of active or inactive are those of the source. The calls are words filed in the database; no cut-off is given here.

Columns and labels:
[1] = system: U-937; assay: Induction of apoptosis in human U937 cells assessed as late apoptotic cells at 20 x GI50 concentration incubated for 24 hrs by annexin V-FITC and propidium iodide staining based flow cytometry (reference value: […] %); assay type: functional
[2] = system: U-937; assay: Induction of apoptosis in human U937 cells assessed as early apoptotic cells at 20 x GI50 concentration incubated for 48 hrs by annexin V-FITC staining based flow cytometry (reference value: 2.78 %); assay type: functional
[3] = system: MV4-11; assay: Induction of apoptosis in human MV4-11 cells assessed as early apoptotic cells at 10 x GI50 concentration incubated for 24 hrs by annexin V-FITC and propidium iodide staining based flow cytometry (reference value: 2.12 %); assay type: functional
[4] = system: U-937; assay: Induction of apoptosis in human U937 cells assessed as necrotic cells at 10 x GI50 concentration incubated for 24 hrs by annexin V-FITC and propidium iodide staining based flow cytometry (reference value: 1.10 %); assay type: functional
[5] = system: MV4-11; assay: Induction of apoptosis in human MV4-11 cells assessed as necrotic cells at 1 x GI50 concentration incubated for 24 hrs by annexin V-FITC and propidium iodide staining based flow cytometry (reference value: 0.75 %); assay type: functional
[6] = system: Jurkat; assay: Antiproliferative activity against human Jurkat cells harboring FLT3 knockout gene assessed as reduction in cell viability after 72 hrs by resazurin assay; assay type: functional
Method in brief: (§1)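 Cells seeded and pre-incubated 24 h at 37 °C, 5% CO2, then given a five-fold dilution series of compound (from 10 mM DMSO stock) in medium, in triplicate. Resazurin added after 72 h exposure, 4 h in dark at 37 °C. Fluorescence read at 570/585 nm, normalised to DMSO vehicle. GI50 by non-linear regression; mean ± SD of at least two replicates.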

[7] = molecular target: CDK7/Cyclin H/MNAT1 (Homo sapiens, UniProt P50613); assay: Inhibition of CDK7/cyclin H/MAT1 (unknown origin) using HYSPTSPSYSPTSPSYSPTSPSKKKK-O substrate incubated for 120 mins measured after 40 mins incubation under dark by ADP-glo based luminescence assay; assay type: protein-complex assay
CDK7/Cyclin H/MNAT1, sequence (P51946 whole entry): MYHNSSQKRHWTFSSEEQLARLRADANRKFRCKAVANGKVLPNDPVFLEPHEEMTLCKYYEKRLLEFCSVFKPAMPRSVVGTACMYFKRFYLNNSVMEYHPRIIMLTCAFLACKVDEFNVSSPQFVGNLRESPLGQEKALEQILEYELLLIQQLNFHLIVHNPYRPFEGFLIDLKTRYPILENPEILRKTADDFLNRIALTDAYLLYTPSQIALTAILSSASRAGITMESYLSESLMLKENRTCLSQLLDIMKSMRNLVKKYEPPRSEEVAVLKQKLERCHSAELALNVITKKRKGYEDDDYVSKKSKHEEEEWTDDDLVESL
CDK7/Cyclin H/MNAT1, sequence (P50613 whole entry): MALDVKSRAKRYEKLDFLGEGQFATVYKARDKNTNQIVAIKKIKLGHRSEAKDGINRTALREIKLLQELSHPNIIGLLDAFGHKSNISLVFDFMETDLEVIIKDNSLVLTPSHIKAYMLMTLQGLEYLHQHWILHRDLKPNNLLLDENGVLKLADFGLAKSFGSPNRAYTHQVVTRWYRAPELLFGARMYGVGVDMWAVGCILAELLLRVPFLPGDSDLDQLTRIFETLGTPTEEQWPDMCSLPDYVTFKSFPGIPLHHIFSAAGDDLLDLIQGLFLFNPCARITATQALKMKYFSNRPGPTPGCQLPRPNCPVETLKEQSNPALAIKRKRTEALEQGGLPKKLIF
CDK7/Cyclin H/MNAT1, sequence (P51948 whole entry, further chain): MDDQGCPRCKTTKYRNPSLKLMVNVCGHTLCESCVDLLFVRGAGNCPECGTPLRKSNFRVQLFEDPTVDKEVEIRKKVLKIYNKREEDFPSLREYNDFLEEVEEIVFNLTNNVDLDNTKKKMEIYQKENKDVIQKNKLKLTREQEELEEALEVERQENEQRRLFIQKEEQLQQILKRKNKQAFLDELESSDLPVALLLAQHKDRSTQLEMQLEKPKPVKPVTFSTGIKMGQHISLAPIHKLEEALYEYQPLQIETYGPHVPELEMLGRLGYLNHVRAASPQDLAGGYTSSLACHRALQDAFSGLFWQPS
Method in brief: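 In-house ADP-Glo assay with 2 mM DMSO stocks. Kinases were CDK1/cyclin B at 1 nM, CDK2/cyclin E1 at 10 nM and CDK7/cyclin H/MAT1 at 40 nM. Substrate was histone 1 for CDK1 and CDK2, and a RNA pol II CTD peptide for CDK7. Compound at 8–10 concentrations, 1:3 serial, final DMSO 0.5%. Reactions ran 60–120 min at room temperature, then ADP-Glo reagent 40 min in the dark, then detection reagent 40 min, read by luminescence. Ki was derived from IC50 by Cheng-Prusoff.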

[8] = system: MV4-11; assay: Induction of apoptosis in human MV4-11 cells assessed as early apoptotic cells at 1 x GI50 concentration incubated for 24 hrs by annexin V-FITC and propidium iodide staining based flow cytometry (reference value: 2.12 %); assay type: functional
[9] = system: MV4-11; assay: Induction of apoptosis in human MV4-11 cells assessed as viable cells at 20 x GI50 concentration incubated for 48 hrs by annexin V-FITC and propidium iodide staining based flow cytometry (reference value: 91.87 %); assay type: functional
[10] = system: NB-4; assay: Antiproliferative activity against human NB-4 cells harboring wild type FLT3 assessed as reduction in cell viability after 72 hrs by resazurin assay; assay type: functional; method in brief: as §1
[11] = system: MV4-11; assay: Induction of apoptosis in human MV4-11 cells assessed as late apoptotic cells at 10 x GI50 concentration incubated for 24 hrs by annexin V-FITC and propidium iodide staining based flow cytometry (reference value: 12.45 %); assay type: functional
[12] = system: MV4-11; assay: Induction of apoptosis in human MV4-11 cells assessed as necrotic cells at 20 x GI50 concentration incubated for 24 hrs by annexin V-FITC and propidium iodide staining based flow cytometry (reference value: 0.75 %); assay type: functional
[13] = system: U-937; assay: Induction of apoptosis in human U937 cells assessed as necrotic cells at 5 x GI50 concentration incubated for 24 hrs by annexin V-FITC and propidium iodide staining based flow cytometry (reference value: 1.10 %); assay type: functional
[14] = molecular target: Receptor-type tyrosine-protein kinase FLT3 (Homo sapiens) (UniProt P36888); assay: Inhibition of FLT3-mediated signalling pathway in human U-937 cells assessed as inhibition of AKT phosphorylation upto 20 x GI50 concentration incubated for 6 hrs by western blot analysis; assay type: cell-based
Receptor-type tyrosine-protein kinase FLT3 (Homo sapiens), sequence (P36888 whole entry): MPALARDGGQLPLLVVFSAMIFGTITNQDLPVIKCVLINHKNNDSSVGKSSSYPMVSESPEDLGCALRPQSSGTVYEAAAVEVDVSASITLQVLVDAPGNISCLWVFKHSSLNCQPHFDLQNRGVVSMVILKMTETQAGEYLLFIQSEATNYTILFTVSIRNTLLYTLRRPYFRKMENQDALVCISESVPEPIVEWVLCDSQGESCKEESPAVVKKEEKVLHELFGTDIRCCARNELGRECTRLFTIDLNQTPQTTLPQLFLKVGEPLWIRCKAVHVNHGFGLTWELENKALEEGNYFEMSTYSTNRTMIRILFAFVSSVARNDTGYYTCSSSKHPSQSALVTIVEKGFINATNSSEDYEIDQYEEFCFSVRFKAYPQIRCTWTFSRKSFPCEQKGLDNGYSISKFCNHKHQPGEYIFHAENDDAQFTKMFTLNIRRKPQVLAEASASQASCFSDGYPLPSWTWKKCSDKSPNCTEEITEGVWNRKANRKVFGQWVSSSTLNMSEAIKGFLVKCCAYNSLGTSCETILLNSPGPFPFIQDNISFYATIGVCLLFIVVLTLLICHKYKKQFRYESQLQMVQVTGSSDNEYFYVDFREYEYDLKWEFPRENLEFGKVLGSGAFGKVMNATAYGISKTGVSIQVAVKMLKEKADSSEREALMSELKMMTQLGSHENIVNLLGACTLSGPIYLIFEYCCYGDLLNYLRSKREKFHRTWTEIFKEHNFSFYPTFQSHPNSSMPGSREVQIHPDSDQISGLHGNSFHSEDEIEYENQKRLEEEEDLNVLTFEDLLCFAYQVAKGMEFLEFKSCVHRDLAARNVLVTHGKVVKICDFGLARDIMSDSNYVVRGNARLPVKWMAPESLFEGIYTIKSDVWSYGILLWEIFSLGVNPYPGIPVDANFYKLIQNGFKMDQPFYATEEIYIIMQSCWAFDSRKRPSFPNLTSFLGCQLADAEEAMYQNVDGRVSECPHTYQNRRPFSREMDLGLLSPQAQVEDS
Method in brief: (§2)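 Cells lysed in phosphate lysis buffer with protease inhibitors and protein quantified. Western blots probed phospho and total STAT5, AKT, ERK, S6RP and eIF4E, plus full-length and cleaved PARP and caspase-3, with β-actin as loading control. At least two independent experiments.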

[15] = system: MV4-11; assay: Induction of apoptosis in human MV4-11 cells assessed as viable cells at 10 x GI50 concentration incubated for 48 hrs by annexin V-FITC and propidium iodide staining based flow cytometry (reference value: 91.87 %); assay type: functional
[16] = system: MV4-11; assay: Induction of apoptosis in human MV4-11 cells assessed as viable cells at 1 x GI50 concentration incubated for 48 hrs by annexin V-FITC and propidium iodide staining based flow cytometry (reference value: 91.87 %); assay type: functional
[17] = system: U-937; assay: Induction of apoptosis in human U937 cells assessed as late apoptotic cells at 20 x GI50 concentration incubated for 48 hrs by annexin V-FITC staining based flow cytometry (reference value: 9.82 %); assay type: functional
[18] = system: U-937; assay: Induction of apoptosis in human U937 cells assessed as viable cells at 20 x GI50 concentration incubated for 24 hrs by annexin V-FITC and propidium iodide staining based flow cytometry (reference value: 85.68 %); assay type: functional
[19] = system: U-937; assay: Induction of apoptosis in human U937 cells assessed as necrotic cells at 20 x GI50 concentration incubated for 48 hrs by annexin V-FITC staining based flow cytometry (reference value: 1.16 %); assay type: functional
[20] = system: U-937; assay: Induction of apoptosis in human U937 cells assessed as necrotic cells at 1 x GI50 concentration incubated for 24 hrs by annexin V-FITC and propidium iodide staining based flow cytometry (reference value: 1.10 %); assay type: functional
[21] = system: MV4-11; assay: Induction of apoptosis in human MV4-11 cells assessed as viable cells at 1 x GI50 concentration incubated for 24 hrs by annexin V-FITC and propidium iodide staining based flow cytometry (reference value: 84.68 %); assay type: functional
[22] = system: U-937; assay: Induction of apoptosis in human U937 cells assessed as necrotic cells at 10 x GI50 concentration incubated for 48 hrs by annexin V-FITC staining based flow cytometry (reference value: 1.16 %); assay type: functional
[23] = system: U-937; assay: Induction of apoptosis in human U937 cells assessed as viable cells at 1 x GI50 concentration incubated for 48 hrs by annexin V-FITC staining based flow cytometry (reference value: 86.25 %); assay type: functional
[24] = molecular target: Receptor-type tyrosine-protein kinase FLT3 (Homo sapiens) (UniProt P36888); assay: Inhibition of FLT3-mediated signalling pathway in human MV4-11 cells assessed as inhibition of eIF4E phosphorylation upto 20 x GI50 concentration incubated for 6 hrs by western blot analysis; assay type: cell-based; method in brief: as §2
[25] = system: U-937; assay: Induction of apoptosis in human U937 cells assessed as late apoptotic cells at 1 x GI50 concentration incubated for 24 hrs by annexin V-FITC and propidium iodide staining based flow cytometry (reference value: 10.30 %); assay type: functional
[26] = system: MV4-11; assay: Induction of apoptosis in human MV4-11 cells assessed as late apoptotic cells at 1 x GI50 concentration incubated for 48 hrs by annexin V-FITC and propidium iodide staining based flow cytometry (reference value: 6.59 %); assay type: functional

GI50 [6]: > 10 µM | Ki [7]: > 5 µM | inhibition [14]: Active | inhibition [24]: Active
Compound: CC(=O)N1CCN(c2ccc(Nc3nccc(-c4cn(C)c5ncccc45)n3)cc2)CC1
Activity [1]: 1.64% | Activity [2]: 3.44% | Activity [3]: 2.54% | Activity [4]: 1.4% | Activity [5]: 1.74% | Activity [8]: 2.16% | Activity [9]: 64.18% | GI50 [10]: 1.06 µM | Activity [11]: 20.33% | Activity [12]: 20.95% | Activity [13]: 1.7% | Activity [15]: 72.29% | Activity [16]: 89.25% | Activity [17]: 14.5% | Activity [18]: 85.3% | Activity [19]: 1.73% | Activity [20]: 1.42% | Activity [21]: 81.75% | Activity [22]: 1.57% | Activity [23]: 87.16% | Activity [25]: 7.98% | Activity [26]: 6.95%
